Drawing on ChEMBL document CHEMBL1144339, “Synthesis and activity of oleanolic acid derivatives, a novel class of inhibitors of osteoclast formation” (2005), this text covers Inhibition for 16 molecules.

Broadly, the Inhibition is the share of the control response that was lost under treatment.

The test system of the assay is Osteoclast-like. In words: Percent inhibition of tartrate resistant acid phosphatase positive osteoclast like multinucleated cells formation by 1-alpha, 25-dihydroxy vitamin D3 in mouse bone marrow cells. It is filed as functional. Set-up: concentration or dose not given beside the values. In short, it runs like this: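 Run as a co-culture assay. Formation of osteoclast-like multinucleated cells was induced with 1α,25-dihydroxy vitamin D₃.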
`CCC(C)C(NC(=O)[C@]12CCC(C)(C)C[C@H]1C1=CC[C@@H]3[C@@]4(C)CC[C@H](O)C(C)(C)C4CC[C@@]3(C)[C@]1(C)CC2)C(=O)O` (stereo partly specified) gave an Inhibition of 53.5%.
Next, `CC(C)C(NC(=O)[C@]12CCC(C)(C)C[C@H]1C1=CC[C@@H]3[C@@]4(C)CC[C@H](O)C(C)(C)C4CC[C@@]3(C)[C@]1(C)CC2)C(=O)O` (stereo partly specified): 41.3%; `CC(NC(=O)[C@]12CCC(C)(C)C[C@H]1C1=CC[C@@H]3[C@@]4(C)CC[C@H](O)C(C)(C)C4CC[C@@]3(C)[C@]1(C)CC2)C(=O)O` (stereo partly specified): 87.8%.
Next, `CC1(C)CC[C@]2(C(=O)O)CC[C@]3(C)C(=CC[C@@H]4[C@@]5(C)CC[C@H](O)C(C)(C)C5CC[C@]43C)[C@@H]2C1` (stereo partly specified): 27.6%; `CC1(C)CC[C@]2(C(=O)N3CCCC3C(=O)O)CC[C@]3(C)C(=CC[C@@H]4[C@@]5(C)CC[C@H](O)C(C)(C)C5CC[C@]43C)[C@@H]2C1` (stereo partly specified): 21%.
With `CC1(C)CC[C@]2(C(=O)N3CCCC3C(=O)O)CC[C@]3(C)C(=CC(=O)[C@@H]4[C@@]5(C)CC[C@H](O)C(C)(C)C5CC[C@]43C)[C@@H]2C1` (stereo partly specified), the Inhibition came out at 40.3%.
Molecule `CC1(C)CC[C@]2(C(=O)NC(Cc3ccccc3)C(=O)O)CC[C@]3(C)C(=CC[C@@H]4[C@@]5(C)CC[C@H](O)C(C)(C)C5CC[C@]43C)[C@@H]2C1` (stereo partly specified) gave an Inhibition of 16.3%.
Take `CC1(C)CC[C@]2(C(=O)O)CC[C@]3(C)C(=CC(=O)[C@@H]4[C@@]5(C)CC[C@H](O)C(C)(C)C5CC[C@]43C)[C@@H]2C1` (stereo partly specified): the Inhibition was determined as 38.5%.
`CC(C)C(NC(=O)[C@]12CCC(C)(C)C[C@H]1C1=CC(=O)[C@@H]3[C@@]4(C)CC[C@H](O)C(C)(C)C4CC[C@@]3(C)[C@]1(C)CC2)C(=O)O` (stereo partly specified) came in with an Inhibition of 59%.
In the case of `CCC(C)C(NC(=O)[C@]12CCC(C)(C)C[C@H]1C1=CC(=O)[C@@H]3[C@@]4(C)CC[C@H](O)C(C)(C)C4CC[C@@]3(C)[C@]1(C)CC2)C(=O)O` (stereo partly specified), the Inhibition came out at 62%.
Next, `CC1(C)CC[C@]2(C(=O)NCC(=O)O)CC[C@]3(C)C(=CC(=O)[C@@H]4[C@@]5(C)CC[C@H](O)C(C)(C)C5CC[C@]43C)[C@@H]2C1` (stereo partly specified): 83.3%; `CC1(C)CC[C@]2(C(=O)NC(Cc3ccccc3)C(=O)O)CC[C@]3(C)C(=CC(=O)[C@@H]4[C@@]5(C)CC[C@H](O)C(C)(C)C5CC[C@]43C)[C@@H]2C1` (stereo partly specified): 36.5%.
Next, `CC(C)CC(NC(=O)[C@]12CCC(C)(C)C[C@H]1C1=CC[C@@H]3[C@@]4(C)CC[C@H](O)C(C)(C)C4CC[C@@]3(C)[C@]1(C)CC2)C(=O)O` (stereo partly specified): 51.2%.
With `CC(NC(=O)[C@]12CCC(C)(C)C[C@H]1C1=CC(=O)[C@@H]3[C@@]4(C)CC[C@H](O)C(C)(C)C4CC[C@@]3(C)[C@]1(C)CC2)C(=O)O` (stereo partly specified), the Inhibition was 76.3%.
Molecule `CC(C)CC(NC(=O)[C@]12CCC(C)(C)C[C@H]1C1=CC(=O)[C@@H]3[C@@]4(C)CC[C@H](O)C(C)(C)C4CC[C@@]3(C)[C@]1(C)CC2)C(=O)O` (stereo partly specified) returned an Inhibition of 69.5%.
On to `CC1(C)CC[C@]2(C(=O)NCC(=O)O)CC[C@]3(C)C(=CC[C@@H]4[C@@]5(C)CC[C@H](O)C(C)(C)[C@@H]5CC[C@]43C)[C@@H]2C1`, for which the Inhibition came to 61.5%.
